According to ChEMBL document CHEMBL1123950, “N-(Retinoyl)amino acids. Synthesis and chemopreventive activity in vitro” (1988):

Columns and labels:
HEp-2 [1] = assay: Viability of human epidermoid carcinoma cells (H.Ep-2) at a conc 20 ug/mL; type: functional
In short: (§1)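 Human epidermoid carcinoma H.Ep.-2 cells, clone-colony viability assay with retinoid at 1-40 μg/mL; incubated 37 °C for 12 days, stained, colonies counted. % of control = 100 × treated colonies/control colonies.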

L1210 [2] = assay: Inhibition of proliferation of L1210 cells in culture at a conc 20 ug/mL; type: functional, Mus musculus; design: scale not given: the % may be the effect or the level left
In short: (§2)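 L1210 suspension of about 10⁵ cells treated with retinoid at 1-40 μg/mL, 37 °C for 48 h; cells counted at 0 and 48 h, three cultures averaged per concentration. % of control = 100 × (treated 48 h − 0 h count)/(control 48 h − 0 h count).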

HEp-2 [3] = assay: Viability of human epidermoid carcinoma cells (H.Ep-2) at a conc 10 ug/mL; type: functional; in short: as §1
L1210 [4] = assay: Inhibition of proliferation of L1210 cells in culture at a conc 1 ug/mL; type: functional, Mus musculus; design: scale not given: the % may be the effect or the level left; in short: as §2
L1210 [5] = assay: Inhibition of proliferation of L1210 cells in culture at a conc 10 ug/mL; type: functional, Mus musculus; design: scale not given: the % may be the effect or the level left; in short: as §2
HEp-2 [6] = assay: Viability of human epidermoid carcinoma cells (H.Ep-2) at a conc 1 ug/mL; type: functional; in short: as §1
HEp-2 [7] = assay: Viability of human epidermoid carcinoma cells (H.Ep-2) at a conc 40 ug/mL; type: functional; in short: as §1
Cricetinae gen. sp. [8] = assay: Cultures with no evidence of squamous metaplasia at a conc of 10e-8 M; type: functional, Cricetulus griseus
In short: (§3)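 Tracheas from 29-31-day-old hamsters fed a vitamin A free diet; cultured in serum-free CMRL 1066 (insulin 1.0 μg/mL, hydrocortisone hemisuccinate 0.1 μg/mL, glutamine 2 mM, Garamycin 50 μg/mL), 50% O2/45% N2/5% CO2, rocked, 36 °C. Retinoid-free 3 days, then retinoid in DMSO (final 0.1%) for 7 days; medium and gas changed three times. Formalin-fixed day 10; squamous metaplasia graded: mild 2-10%, marked 10-40%, severe >40%.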

Cricetinae gen. sp. [9] = assay: Cultures with marked degree of squamous metaplasia at a conc of 10e-10 M; type: functional, Cricetulus griseus; in short: as §3
Cricetinae gen. sp. [10] = assay: Cultures with marked degree of squamous metaplasia at a conc of 10e-8 M; type: functional, Cricetulus griseus; in short: as §3
Cricetinae gen. sp. [11] = assay: Cultures with severe degree of squamous metaplasia at a conc of 10e-8 M; type: functional, Cricetulus griseus; in short: as §3
Cricetinae gen. sp. [12] = assay: Cultures with no evidence of squamous metaplasia at a conc of 10e-10 M; type: functional, Cricetulus griseus; in short: as §3
Cricetinae gen. sp. [13] = assay: Cultures with mild degree of squamous metaplasia at a conc of 10e-11 M; type: functional, Cricetulus griseus; in short: as §3
Cricetinae gen. sp. [14] = assay: Reversal of keratinization in vitamin A deficient hamster trachea culture at a conc of 10e-8 M; type: functional, Cricetulus griseus; details: read-out: ED50 (the source's name)
In short: (§4)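 Tracheas from 29-31-day-old hamsters kept on a vitamin A free diet, cultured in serum-free CMRL 1066 (insulin 1.0 μg/mL, hydrocortisone hemisuccinate 0.1 μg/mL, glutamine 2 mM, Garamycin 50 μg/mL), 50% O2/45% N2/5% CO2, rocked at 36 °C. Retinoid-free for 3 days, then retinoid in DMSO (0.1% final) for 7 days. Fixed in formalin; squamous metaplasia graded mild 2-10%, marked 10-40%, severe >40%.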

Cricetinae gen. sp. [15] = assay: Cultures with severe degree of squamous metaplasia at a conc of 10e-11 M; type: functional, Cricetulus griseus; in short: as §3
Cricetinae gen. sp. [16] = assay: Cultures with minimal degree of squamous metaplasia at a conc of 10e-10 M; type: functional, Cricetulus griseus; in short: as §3
Cricetinae gen. sp. [17] = assay: Cultures with mild degree of squamous metaplasia at a conc of 10e-9 M; type: functional, Cricetulus griseus; in short: as §3
Cricetinae gen. sp. [18] = assay: Cultures with minimal degree of squamous metaplasia at a conc of 10e-11 M; type: functional, Cricetulus griseus; in short: as §3
Cricetinae gen. sp. [19] = assay: Cultures with minimal degree of squamous metaplasia at a conc of 10e-9 M; type: functional, Cricetulus griseus; in short: as §3
Cricetinae gen. sp. [20] = assay: Cultures with mild degree of squamous metaplasia at a conc of 10e-10 M; type: functional, Cricetulus griseus; in short: as §3
Cricetinae gen. sp. [21] = assay: Cultures with mild degree of squamous metaplasia at a conc of 10e-8 M; type: functional, Cricetulus griseus; in short: as §3
Cricetinae gen. sp. [22] = assay: Cultures with minimal degree of squamous metaplasia at a conc of 10e-8 M; type: functional, Cricetulus griseus; in short: as §3
Cricetinae gen. sp. [23] = assay: Cultures with severe degree of squamous metaplasia at a conc of 10e-10 M; type: functional, Cricetulus griseus; in short: as §3
Cricetinae gen. sp. [24] = assay: Cultures with severe degree of squamous metaplasia at a conc of 10e-9 M; type: functional, Cricetulus griseus; in short: as §3
Cricetinae gen. sp. [25] = assay: Cultures with marked degree of squamous metaplasia at a conc of 10e-9 M; type: functional, Cricetulus griseus; in short: as §3
Cricetinae gen. sp. [26] = assay: Cultures with marked degree of squamous metaplasia at a conc of 10e-11 M; type: functional; in short: as §3
Cricetinae gen. sp. [27] = assay: Cultures with no evidence of squamous metaplasia at a conc of 10e-11 M; type: functional, Cricetulus griseus; in short: as §3
Cricetinae gen. sp. [28] = assay: Cultures with no evidence of squamous metaplasia at a conc of 10e-9 M; type: functional, Cricetulus griseus; in short: as §3
Cricetinae gen. sp. [29] = assay: Reversal of keratinization in vitamin A deficient hamster trachea culture; type: functional, Cricetulus griseus; details: read-out: ED50 (the source's name); in short: as §4
L1210 [30] = assay: Inhibition of proliferation of L1210 cells in culture at a conc 40 ug/mL; type: functional, Mus musculus; design: scale not given: the % may be the effect or the level left; in short: as §2

Row | SMILES | EC50 (Cricetinae gen. sp. [14]) | EC50 (Cricetinae gen. sp. [29]) | Culture (Cricetinae gen. sp. [8]) | Culture (Cricetinae gen. sp. [9]) | Culture (Cricetinae gen. sp. [10]) | Culture (Cricetinae gen. sp. [11]) | Culture (Cricetinae gen. sp. [12]) | Culture (Cricetinae gen. sp. [16]) | Culture (Cricetinae gen. sp. [17]) | Culture (Cricetinae gen. sp. [19]) | Culture (Cricetinae gen. sp. [20]) | Culture (Cricetinae gen. sp. [21]) | Culture (Cricetinae gen. sp. [22]) | Culture (Cricetinae gen. sp. [23]) | Culture (Cricetinae gen. sp. [24]) | Culture (Cricetinae gen. sp. [25]) | Culture (Cricetinae gen. sp. [28]) | other results
1 | CC1=C(/C=C/C(C)=C/C=C/C(C)=C/C(=O)NCC(=O)O)C(C)(C)CCC1 |  |  |  |  |  |  |  |  |  |  |  |  |  |  |  |  |  | Control (HEp-2 [1]): 12%; Control (L1210 [2]): 19%; Control (HEp-2 [3]): 67%; Control (L1210 [4]): 68%; Control (L1210 [5]): 70%; Control (HEp-2 [6]): 116%; Control (HEp-2 [7]): 13%
2 | CCNC(=O)\C=C(C)/C=C/C=C(C)/C=C/C1=C(C)CCCC1(C)C |  | 0.3 nM |  |  |  |  |  |  |  |  |  |  |  |  |  |  |  | Control (HEp-2 [1]): 10%; Control (L1210 [2]): 54%; Control (HEp-2 [3]): 13%; Control (L1210 [4]): 84%; Control (L1210 [5]): 77%; Control (HEp-2 [6]): 59%; Control (HEp-2 [7]): 15%
3 | CCNC(=O)/C=C(C)/C=C/C=C(C)/C=C/C1=C(C)CCCC1(C)C |  | 1 nM |  |  |  |  |  |  |  |  |  |  |  |  |  |  |  | 
4 | CC1=C(/C=C/C(C)=C/C=C/C(C)=C\C(=O)NCCO)C(C)(C)CCC1 |  | 0.3 nM |  |  |  |  |  |  |  |  |  |  |  |  |  |  |  | Control (HEp-2 [1]): 21%; Control (L1210 [2]): 56%; Control (HEp-2 [3]): 38%; Control (L1210 [4]): 76%; Control (L1210 [5]): 57%; Control (HEp-2 [6]): 61%; Control (HEp-2 [7]): 27%; Control (L1210 [30]): 0.5%
5 | CC1=C(/C=C/C(C)=C/C=C/C(C)=C\C(=O)NC(C)C(=O)O)C(C)(C)CCC1 (stereo not given) | 0.7 nM |  | 100% | 36% | 0% | 0% | 36% | 0% | 13% | 0% | 21% | 0% | 0% | 7% | 0% | 40% | 47% | Culture (Cricetinae gen. sp. [13]): 0%; Culture (Cricetinae gen. sp. [15]): 15%; Culture (Cricetinae gen. sp. [18]): 0%; Culture (Cricetinae gen. sp. [26]): 71%; Culture (Cricetinae gen. sp. [27]): 14%
6 | CC1=C(/C=C/C(C)=C/C=C/C(C)=C/C(=O)NCCO)C(C)(C)CCC1 |  | 0.1 nM |  |  |  |  |  |  |  |  |  |  |  |  |  |  |  | 
7 | CC1=C(/C=C/C(C)=C/C=C/C(C)=C\C(=O)O)C(C)(C)CCC1 [ISOTRETINOIN] |  | 0.03 nM |  |  |  |  |  |  |  |  |  |  |  |  |  |  |  | 
8 | CC1=C(/C=C/C(C)=C/C=C/C(C)=C/C(=O)O)C(C)(C)CCC1 [TRETINOIN] |  | 0.03 nM |  |  |  |  |  |  |  |  |  |  |  |  |  |  |  | 

Continued, in another order:

Row | EC50 (Cricetinae gen. sp. [14]) | EC50 (Cricetinae gen. sp. [29]) | SMILES | Culture (Cricetinae gen. sp. [8]) | Culture (Cricetinae gen. sp. [9]) | Culture (Cricetinae gen. sp. [10]) | Culture (Cricetinae gen. sp. [11]) | Culture (Cricetinae gen. sp. [12]) | Culture (Cricetinae gen. sp. [16]) | Culture (Cricetinae gen. sp. [17]) | Culture (Cricetinae gen. sp. [19]) | Culture (Cricetinae gen. sp. [20]) | Culture (Cricetinae gen. sp. [21]) | Culture (Cricetinae gen. sp. [22]) | Culture (Cricetinae gen. sp. [23]) | Culture (Cricetinae gen. sp. [24]) | Culture (Cricetinae gen. sp. [25]) | Culture (Cricetinae gen. sp. [28]) | other results
9 | 0.6 nM |  | CC1=C(/C=C/C(C)=C/C=C/C(C)=C\C(=O)NC(Cc2ccccc2)C(=O)O)C(C)(C)CCC1 (stereo not given) | 60% | 36% | 20% | 7% | 29% | 0% | 20% | 0% | 21% | 13% | 0% | 14% | 7% | 20% | 53% | Culture (Cricetinae gen. sp. [13]): 14%; Culture (Cricetinae gen. sp. [15]): 14%; Culture (Cricetinae gen. sp. [18]): 0%; Culture (Cricetinae gen. sp. [26]): 43%; Culture (Cricetinae gen. sp. [27]): 29%
10 |  | > 1 nM | CC1=C(/C=C/C(C)=C/C=C/C(C)=C\C(=O)Nc2ccc(O)cc2)C(C)(C)CCC1 |  |  |  |  |  |  |  |  |  |  |  |  |  |  |  | 
11 | > 10 nM |  | CC1=C(/C=C/C(C)=C/C=C/C(C)=C/C(=O)NC(CCC(=O)O)C(=O)O)C(C)(C)CCC1 (stereo not given) | 38% | 43% | 50% | 0% | 14% | 14% | 50% | 0% | 29% | 12% | 0% | 0% | 0% | 25% | 25% | 
12 | 0.5 nM |  | CC1=C(/C=C/C(C)=C/C=C/C(C)=C\C(=O)NC(CC(C)C)C(=O)O)C(C)(C)CCC1 (stereo not given) | 72% | 57% | 14% | 0% | 29% | 0% | 29% | 0% | 14% | 14% | 0% | 0% | 0% | 14% | 57% | Culture (Cricetinae gen. sp. [13]): 0%; Culture (Cricetinae gen. sp. [15]): 17%; Culture (Cricetinae gen. sp. [18]): 0%; Culture (Cricetinae gen. sp. [26]): 50%; Culture (Cricetinae gen. sp. [27]): 33%
13 | 3 nM |  | CC1=C(/C=C/C(C)=C/C=C/C(C)=C/C(=O)NC(Cc2ccc(O)cc2)C(=O)O)C(C)(C)CCC1 (stereo not given) | 75% | 58% | 25% | 0% | 14% | 0% | 12% | 0% | 14% | 0% | 0% | 14% | 0% | 50% | 38% | 
14 |  | 0.3 nM | CC1=C(/C=C/C(C)=C/C=C/C(C)=C/C(=O)Nc2ccc(O)cc2)C(C)(C)CCC1 [FENRETINIDE] |  |  |  |  |  |  |  |  |  |  |  |  |  |  |  | 
